Test results taken from ChEMBL document CHEMBL3259614, “Design, synthesis, and structure-activity relationship studies of novel fused heterocycles-linked triazoles with good activity and water solubility” (J Med Chem, 2014).
Converted amounts (≈) assume the structure as drawn.

Key:
Assay type in all cases: functional
Aspergillus fumigatus = test: Antimicrobial activity against Aspergillus fumigatus 7544 after 48 hrs by serial dilution method; conditions: Aspergillus fumigatus, 7544, 48 h
Summary of the method: (§1)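 Broth serial dilution MIC in 96-well plates following NCCLS/CLSI methods. Compounds were dissolved in DMSO and serially diluted in growth medium, with incubation at 35 °C. […] C. parapsilosis 22019 served as the quality-control strain in each assay.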

Nakaseomyces glabratus = test: Antimicrobial activity against Candida glabrata 537 after 24 hrs by serial dilution method; conditions: Nakaseomyces glabratus, 537, 24 h; summary of the method: as §1
Candida parapsilosis = test: Antimicrobial activity against Candida parapsilosis 22019 after 24 hrs by serial dilution method; conditions: Lodderomyces parapsilosis, 22019, 24 h; summary of the method: as §1
Candida albicans [1] = test: Antimicrobial activity against Candida albicans SC5314 after 24 hrs by serial dilution method; conditions: SC5314, 24 h; summary of the method: as §1
Candida albicans [2] = test: Antimicrobial activity against Candida albicans Y0109 after 24 hrs by serial dilution method; conditions: Y0109, 24 h; summary of the method: as §1
Cryptococcus neoformans = test: Antimicrobial activity against Cryptococcus neoformans 32609 after 72 hrs by serial dilution method; conditions: Cryptococcus neoformans, 32609, 72 h; summary of the method: as §1

MIC (Aspergillus fumigatus) [µg/mL]	MIC (Nakaseomyces glabratus) [µg/mL]	MIC (Candida parapsilosis) [µg/mL]	MIC (Candida albicans [1]) [µg/mL]	MIC (Candida albicans [2]) [µg/mL]	MIC (Cryptococcus neoformans) [µg/mL]	Structure (SMILES)
4 (≈ 8.54 µM)	0.125 (≈ 0.267 µM)	0.125 (≈ 0.267 µM)	0.0312 (≈ 0.0667 µM)	0.0312 (≈ 0.0667 µM)	0.125 (≈ 0.267 µM)	C[C@@H](N1CCc2nc(-c3ccncc3)sc2C1)[C@](O)(Cn1cncn1)c1ccc(F)cc1F
8 (≈ 16.4 µM)	0.125 (≈ 0.257 µM)	0.25 (≈ 0.514 µM)	0.125 (≈ 0.257 µM)	0.125 (≈ 0.257 µM)	0.125 (≈ 0.257 µM)	C[C@@H](N1CCc2nc(-c3cncc(F)c3)sc2C1)[C@](O)(Cn1cncn1)c1ccc(F)cc1F
8 (≈ 16.2 µM)	0.5 (≈ 1.01 µM)	0.25 (≈ 0.507 µM)	0.125 (≈ 0.253 µM)	0.25 (≈ 0.507 µM)	0.25 (≈ 0.507 µM)	C[C@@H](N1CCc2nc(-c3cncc(C#N)c3)sc2C1)[C@](O)(Cn1cncn1)c1ccc(F)cc1F
8 (≈ 16.2 µM)	0.5 (≈ 1.01 µM)	0.25 (≈ 0.507 µM)	0.0625 (≈ 0.127 µM)	0.0625 (≈ 0.127 µM)	0.25 (≈ 0.507 µM)	C[C@@H](N1CCc2nc(-c3ccc(C#N)nc3)sc2C1)[C@](O)(Cn1cncn1)c1ccc(F)cc1F
8 (≈ 16.4 µM)	0.125 (≈ 0.257 µM)	0.25 (≈ 0.514 µM)	0.0625 (≈ 0.128 µM)	0.125 (≈ 0.257 µM)	0.125 (≈ 0.257 µM)	C[C@@H](N1CCc2nc(-c3ccc(F)nc3)sc2C1)[C@](O)(Cn1cncn1)c1ccc(F)cc1F
16 (≈ 32.1 µM)	0.5 (≈ 1 µM)	0.5 (≈ 1 µM)	0.25 (≈ 0.501 µM)	0.25 (≈ 0.501 µM)	0.25 (≈ 0.501 µM)	COc1ccc(-c2nc3c(s2)CN([C@H](C)[C@](O)(Cn2cncn2)c2ccc(F)cc2F)CC3)cn1
16 (≈ 33.1 µM)	0.25 (≈ 0.517 µM)	0.25 (≈ 0.517 µM)	0.0625 (≈ 0.129 µM)	0.0625 (≈ 0.129 µM)	0.25 (≈ 0.517 µM)	Cc1ncc(-c2nc3c(s2)CN([C@H](C)[C@](O)(Cn2cncn2)c2ccc(F)cc2F)CC3)cn1
8 (≈ 16 µM)	0.25 (≈ 0.5 µM)	0.25 (≈ 0.5 µM)	0.0625 (≈ 0.125 µM)	0.125 (≈ 0.25 µM)	0.5 (≈ 1 µM)	COc1ncc(-c2nc3c(s2)CN([C@H](C)[C@](O)(Cn2cncn2)c2ccc(F)cc2F)CC3)cn1
64 (≈ 136 µM)	4 (≈ 8.52 µM)	8 (≈ 17 µM)	2 (≈ 4.26 µM)	4 (≈ 8.52 µM)	2 (≈ 4.26 µM)	C[C@@H](N1CCc2sc(Br)cc2C1)[C@](O)(Cn1cncn1)c1ccc(F)cc1F
32 (≈ 68.6 µM)	4 (≈ 8.57 µM)	8 (≈ 17.1 µM)	1 (≈ 2.14 µM)	8 (≈ 17.1 µM)	2 (≈ 4.29 µM)	C[C@@H](N1CCc2sc(-c3ccccc3)cc2C1)[C@](O)(Cn1cncn1)c1ccc(F)cc1F
64 (≈ 132 µM)	4 (≈ 8.26 µM)	8 (≈ 16.5 µM)	2 (≈ 4.13 µM)	2 (≈ 4.13 µM)	2 (≈ 4.13 µM)	C[C@@H](N1CCc2sc(-c3ccc(F)cc3)cc2C1)[C@](O)(Cn1cncn1)c1ccc(F)cc1F
32 (≈ 59.9 µM)	16 (≈ 29.9 µM)	16 (≈ 29.9 µM)	4 (≈ 7.48 µM)	8 (≈ 15 µM)	8 (≈ 15 µM)	C[C@@H](N1CCc2sc(-c3ccc(C(F)(F)F)cc3)cc2C1)[C@](O)(Cn1cncn1)c1ccc(F)cc1F
32 (≈ 63.9 µM)	16 (≈ 31.9 µM)	16 (≈ 31.9 µM)	4 (≈ 7.98 µM)	8 (≈ 16 µM)	8 (≈ 16 µM)	C[C@@H](N1CCc2sc(-c3ccc(Cl)cc3)cc2C1)[C@](O)(Cn1cncn1)c1ccc(F)cc1F
8 (≈ 16.6 µM)	4 (≈ 8.32 µM)	4 (≈ 8.32 µM)	1 (≈ 2.08 µM)	2 (≈ 4.16 µM)	4 (≈ 8.32 µM)	Cc1ccc(-c2cc3c(s2)CCN([C@H](C)[C@](O)(Cn2cncn2)c2ccc(F)cc2F)C3)cc1
64 (≈ 130 µM)	8 (≈ 16.3 µM)	8 (≈ 16.3 µM)	2 (≈ 4.07 µM)	8 (≈ 16.3 µM)	4 (≈ 8.14 µM)	C[C@@H](N1CCc2sc(-c3ccc(C#N)cc3)cc2C1)[C@](O)(Cn1cncn1)c1ccc(F)cc1F
16 (≈ 33.3 µM)	4 (≈ 8.32 µM)	2 (≈ 4.16 µM)	1 (≈ 2.08 µM)	2 (≈ 4.16 µM)	4 (≈ 8.32 µM)	Cc1cccc(-c2cc3c(s2)CCN([C@H](C)[C@](O)(Cn2cncn2)c2ccc(F)cc2F)C3)c1
8 (≈ 16.5 µM)	1 (≈ 2.06 µM)	4 (≈ 8.26 µM)	1 (≈ 2.06 µM)	2 (≈ 4.13 µM)	1 (≈ 2.06 µM)	C[C@@H](N1CCc2sc(-c3cccc(F)c3)cc2C1)[C@](O)(Cn1cncn1)c1ccc(F)cc1F
64 (≈ 130 µM)	8 (≈ 16.3 µM)	4 (≈ 8.14 µM)	2 (≈ 4.07 µM)	4 (≈ 8.14 µM)	2 (≈ 4.07 µM)	C[C@@H](N1CCc2sc(-c3cccc(C#N)c3)cc2C1)[C@](O)(Cn1cncn1)c1ccc(F)cc1F
> 64	8 (≈ 16 µM)	4 (≈ 7.98 µM)	2 (≈ 3.99 µM)	2 (≈ 3.99 µM)	4 (≈ 7.98 µM)	C[C@@H](N1CCc2sc(-c3cccc(Cl)c3)cc2C1)[C@](O)(Cn1cncn1)c1ccc(F)cc1F
32 (≈ 59.9 µM)	1 (≈ 1.87 µM)	2 (≈ 3.74 µM)	1 (≈ 1.87 µM)	0.5 (≈ 0.935 µM)	0.5 (≈ 0.935 µM)	C[C@@H](N1CCc2sc(-c3cccc(C(F)(F)F)c3)cc2C1)[C@](O)(Cn1cncn1)c1ccc(F)cc1F
> 32	8 (≈ 17.1 µM)	4 (≈ 8.54 µM)	2 (≈ 4.27 µM)	4 (≈ 8.54 µM)	4 (≈ 8.54 µM)	C[C@@H](N1CCc2sc(-c3cncnc3)cc2C1)[C@](O)(Cn1cncn1)c1ccc(F)cc1F
32 (≈ 65 µM)	2 (≈ 4.06 µM)	2 (≈ 4.06 µM)	1 (≈ 2.03 µM)	4 (≈ 8.12 µM)	1 (≈ 2.03 µM)	C[C@@H](N1CCc2sc(-c3ccc(C#N)nc3)cc2C1)[C@](O)(Cn1cncn1)c1ccc(F)cc1F
> 32	8 (≈ 17.1 µM)	4 (≈ 8.56 µM)	1 (≈ 2.14 µM)	2 (≈ 4.28 µM)	4 (≈ 8.56 µM)	C[C@@H](N1CCc2sc(-c3ccncc3)cc2C1)[C@](O)(Cn1cncn1)c1ccc(F)cc1F
32 (≈ 68.4 µM)	2 (≈ 4.28 µM)	4 (≈ 8.56 µM)	1 (≈ 2.14 µM)	8 (≈ 17.1 µM)	4 (≈ 8.56 µM)	C[C@@H](N1CCc2sc(-c3cccnc3)cc2C1)[C@](O)(Cn1cncn1)c1ccc(F)cc1F
32 (≈ 68.2 µM)	1 (≈ 2.13 µM)	2 (≈ 4.26 µM)	1 (≈ 2.13 µM)	0.5 (≈ 1.07 µM)	0.5 (≈ 1.07 µM)	C[C@@H](N1CCc2cc(Br)sc2C1)[C@](O)(Cn1cncn1)c1ccc(F)cc1F
32 (≈ 68.4 µM)	2 (≈ 4.28 µM)	2 (≈ 4.28 µM)	1 (≈ 2.14 µM)	4 (≈ 8.56 µM)	1 (≈ 2.14 µM)	C[C@@H](N1CCc2cc(-c3ccncc3)sc2C1)[C@](O)(Cn1cncn1)c1ccc(F)cc1F
8 (≈ 17.1 µM)	1 (≈ 2.14 µM)	1 (≈ 2.14 µM)	0.5 (≈ 1.07 µM)	1 (≈ 2.14 µM)	0.5 (≈ 1.07 µM)	C[C@@H](N1CCc2cc(-c3cccnc3)sc2C1)[C@](O)(Cn1cncn1)c1ccc(F)cc1F
16 (≈ 34.1 µM)	1 (≈ 2.13 µM)	0.5 (≈ 1.07 µM)	0.5 (≈ 1.07 µM)	0.25 (≈ 0.534 µM)	0.5 (≈ 1.07 µM)	C[C@@H](N1CCc2cc(-c3cncnc3)sc2C1)[C@](O)(Cn1cncn1)c1ccc(F)cc1F
32 (≈ 65 µM)	4 (≈ 8.12 µM)	4 (≈ 8.12 µM)	2 (≈ 4.06 µM)	4 (≈ 8.12 µM)	4 (≈ 8.12 µM)	C[C@@H](N1CCc2cc(-c3ccc(C#N)nc3)sc2C1)[C@](O)(Cn1cncn1)c1ccc(F)cc1F
